Results collected from several papers.
Protocols differ between the studies behind these lines.
Target: Rhodopsin kinase GRK1 (GRK1, Homo sapiens, UniProt Q15835)
Residues used in one study (Q15835 1-563): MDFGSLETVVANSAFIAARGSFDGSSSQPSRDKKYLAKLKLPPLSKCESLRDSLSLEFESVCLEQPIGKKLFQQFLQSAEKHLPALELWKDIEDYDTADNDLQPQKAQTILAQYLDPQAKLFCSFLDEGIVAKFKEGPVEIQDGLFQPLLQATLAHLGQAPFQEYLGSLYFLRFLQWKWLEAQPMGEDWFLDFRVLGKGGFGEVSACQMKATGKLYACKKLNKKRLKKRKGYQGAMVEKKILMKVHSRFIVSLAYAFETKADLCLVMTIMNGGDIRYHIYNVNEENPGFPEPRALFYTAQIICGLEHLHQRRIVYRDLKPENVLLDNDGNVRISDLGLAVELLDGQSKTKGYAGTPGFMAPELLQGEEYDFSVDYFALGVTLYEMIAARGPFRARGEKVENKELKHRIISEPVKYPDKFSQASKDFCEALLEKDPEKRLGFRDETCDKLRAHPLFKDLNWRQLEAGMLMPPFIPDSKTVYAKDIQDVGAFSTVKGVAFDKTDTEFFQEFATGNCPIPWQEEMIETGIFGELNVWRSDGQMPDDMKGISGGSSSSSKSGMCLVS

Cn1c2c(c3ccc(Cl)c(Cl)c31)C(C#N)C1(CCCCC1)NC2=O (racemic)  ΔTm (thermal stability, DSF; 10 µM): 0.1 °C
Cc1ccc(C(=O)Nc2ccc(CN3CCN(C)CC3)c(C(F)(F)F)c2)cc1C#Cc1cnc2cccnn12  remaining activity (enzyme activity, inhibitor; 23.5 nM): 93%
COc1ccc2c(c1)O[C@H](c1ccc(OC)c(OC)c1)C[C@@H]2NC(=O)C1(c2ccc3c(c2)OC(F)(F)O3)CC1  remaining binding (cell-free assay, competition with immobilised ligand; 1 µM): 97%
Cc1ccc(NC(=O)c2ccc(C)c(C(F)(F)F)c2)cc1C#Cc1nn(C2CCC(O)CC2)c2ncnc(N)c12 (stereo not drawn)  remaining signal (cell-free assay; 10 µM): 94%
Cn1c2c(Cl)c(Cl)ccc2c2cc[nH]c(=O)c21  ΔTm (thermal stability, DSF; 10 µM): 1.5 °C
Cc1cc(NC(=O)c2cccc3cc(-c4cccc5[nH]nc(N)c45)ccc23)ccc1F  activity vs control (enzyme activity, inhibitor; 0.1 µM): 85%
Cc1cc(NC(=O)c2cccc(S(F)(F)(F)(F)F)c2)cc(-n2ccn3nc(-c4cccnc4)cc23)c1  remaining binding (cell-free assay, competition with immobilised ligand; 1 µM): 50.4%
N#CC1c2c([nH]c3c(Cl)c(Cl)ccc23)C(=O)NC12CCCCC2 (racemic)  ΔTm (thermal stability, DSF; 10 µM): 0.6 °C
C[C@H](c1ccc(F)cc1)N(Cc1cccc(C(=O)O)c1)C(=O)c1cnc2ccccc2c1  remaining binding (cell-free assay, competition with immobilised ligand; 1 µM): 100%
O=C(Nc1cnn(-c2csc(C(=O)NC3COC3)c2)c1)Nc1ccccc1Cl  remaining activity (enzyme activity, inhibitor; 5 µM): 91.9%
CC(C)CC(=O)N1CCc2nc(-c3ccc(Br)cc3)nc(N(C)Cc3ccccc3)c2C1  remaining binding (cell-free assay, competition with immobilised ligand; 0.1 µM): 100%
Cn1c2c(Cl)c(Cl)ccc2c2cc(N)[nH]c(=O)c21  ΔTm (thermal stability, DSF; 10 µM): 0.5 °C
COc1cc(Cl)c(C(=O)N[C@@H](CN[C@H]2CC[C@@H](N)CC2)Cc2ccc(C#N)cc2)cc1-c1ccc(CN[C@H](C)c2ccc(C)cc2)o1  remaining activity (enzyme activity, inhibitor; 1 µM): 100%
O=C(N1CCS(=O)(=O)CC1)N1C[C@H](c2ccc(OC(F)(F)F)cc2)C[C@H](c2nc(C3CC3)no2)C1  remaining binding (cell-free assay, competition with immobilised ligand; 1 µM): 92%
Nc1ncnc2occ(-c3ccc(NC(=O)Nc4cc(C(F)(F)F)ccc4F)cc3)c12  remaining signal (cell-free assay, inhibitor; 20 µM): 100%
